The source of these data is ChEMBL document CHEMBL4706770, “SD-91 as A Potent and Selective STAT3 Degrader Capable of Achieving Complete and Long-Lasting Tumor Regression” (ACS Med Chem Lett, 2021).

For data set [1], the target named is T1, Signal transducer and activator of transcription 4 (Homo sapiens) (UniProt Q14765).
T1 sequence (whole entry): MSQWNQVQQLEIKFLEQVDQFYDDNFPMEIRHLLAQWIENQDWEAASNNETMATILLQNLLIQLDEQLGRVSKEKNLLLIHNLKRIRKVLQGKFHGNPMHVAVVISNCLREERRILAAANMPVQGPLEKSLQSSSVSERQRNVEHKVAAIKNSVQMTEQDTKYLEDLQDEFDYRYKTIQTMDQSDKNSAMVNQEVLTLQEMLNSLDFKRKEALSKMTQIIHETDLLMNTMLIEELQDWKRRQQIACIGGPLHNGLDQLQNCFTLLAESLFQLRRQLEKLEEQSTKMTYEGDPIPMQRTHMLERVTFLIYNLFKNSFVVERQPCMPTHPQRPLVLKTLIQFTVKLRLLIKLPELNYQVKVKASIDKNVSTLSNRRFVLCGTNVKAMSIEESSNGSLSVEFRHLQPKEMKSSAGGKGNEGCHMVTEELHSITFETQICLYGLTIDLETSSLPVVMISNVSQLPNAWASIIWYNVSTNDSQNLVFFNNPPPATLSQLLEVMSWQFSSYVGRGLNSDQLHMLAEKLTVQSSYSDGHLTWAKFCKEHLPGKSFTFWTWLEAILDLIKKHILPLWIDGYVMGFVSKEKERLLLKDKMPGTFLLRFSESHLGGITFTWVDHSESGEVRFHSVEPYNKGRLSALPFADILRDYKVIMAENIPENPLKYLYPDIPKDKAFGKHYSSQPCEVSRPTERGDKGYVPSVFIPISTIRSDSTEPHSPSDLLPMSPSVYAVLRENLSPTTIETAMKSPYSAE
Put plainly: Induction of STAT4 degradation in human SUP-M2 cells at 0.25 to 100 uM incubated for 14 hrs by Western blot analysis. Type of data set: cell-based. As to conditions: SUPM2, dose 0.25-100 µM. On the technique in general: In western blotting, separated proteins are transferred to a membrane and probed.

Data set [2] has as its system SU-DHL-1. Put plainly: Antiproliferative activity against human SU-DHL-1 cells assessed as cell growth inhibition incubated for 4 days by CellTiter-Glo asssay. Type of data set: functional, cell-based. As to conditions: SU-DHL-1, 96 h. An outline of the steps:
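Growth inhibition tested in MOLM-16 acute leukemia and SU-DHL-1 and SUP-M2 lymphoma cell lines.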
On the technique in general: Cellular ATP, detected with luciferase, serves as a proxy for viable cell number.

A short description of data set [3]: Stability of the compound in complete cell culture medium measured upto 100 hrs by LC/MS/MS analysis. The class given is physicochemical. An outline of the steps: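 Compound incubated at 37 °C in the cell culture media used for cellular assays; percentages of parent and conversion products determined at time points up to 96 h.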
A short description of data set [4]: Drug uptake in SCID mouse xenografted with human MOLM16 cells assessed as drug level in plasma at 50 mg/kg, iv measured after 6 hrs by LC-MS/MS. Type of data set: ADME, organism-based. An outline of the steps: (§1)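 SCID mice bearing MOLM-16 xenografts given a single iv dose of 50 mg/kg. Concentrations of parent and hydrolysis product measured in plasma (ng/mL) and tumor tissue (ng/g) at 1, 6 and 24 h.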

Data set [5] in a line: Toxicity in SCID mouse xenografted with human MOLM16 cells assessed as toxic effects at 25 to 50 mg/kg, iv for 65 days. The class given is organism-based. To be noted: in vivo, 1560 h, dose 25-50 mg/kg, time 65 day. Summed up:
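SCID mice bearing MOLM-16 xenografts dosed intravenously at 25 or 50 mg/kg on a weekly schedule; vehicle 10% PEG400/90% PBS; body weight and tumor volume measured every 2 days; signs of toxicity monitored during and after treatment.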

Data set [6] relates to Mus musculus. Put plainly: In vivo induction of STAT3 degradation in SCID mouse xenografted with human MOLM16 cells assessed as reduction in total STAT3 level in tumor tissue at 50 mg/kg, iv measured after 24 hrs by immunoblotting analysis. The class given is functional, organism-based. An outline of the steps: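 SCID mice bearing MOLM-16 or SU-DHL-1 xenografts given a single iv dose of 50 mg/kg or dosing vehicle. Tumor lysates immunoblotted for p-STAT3 Y705 and total STAT3 at time points up to 48 h (MOLM-16) and 24 h (SU-DHL-1).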
In general terms: A xenograft is tissue or cells of one species grown in another, often human tumour cells in immunodeficient mice.

The nature of data set [7]: Drug uptake in SCID mouse xenografted with human MOLM16 cells assessed as drug level in tumor tissue at 50 mg/kg, iv measured after 1 hrs by LC-MS/MS. As to conditions: read-out: Drug uptake. The class given is ADME, organism-based. Summed up:
as §1

The nature of data set [8]: Drug uptake in SCID mouse xenografted with human MOLM16 cells assessed as drug level in tumor tissue at 50 mg/kg, iv measured after 6 hrs by LC-MS/MS. As to conditions: read-out: Drug uptake. The class given is ADME, organism-based. An outline of the steps: as §1
Data set [9] can be described thus: Drug uptake in SCID mouse xenografted with human MOLM16 cells assessed as drug level in plasma at 50 mg/kg, iv measured after 24 hrs by LC-MS/MS. Type of data set: ADME, organism-based. Summed up:
as §1

Data set [10] in a line: Drug uptake in SCID mouse xenografted with human MOLM16 cells assessed as drug level in plasma at 50 mg/kg, iv measured after 1 hrs by LC-MS/MS. The class given is ADME, organism-based. Summed up: as §1
For data set [11], the target named is Signal transducer and activator of transcription 2 (Homo sapiens, UniProt P52630). Put plainly: Binding affinity to human recombinant STAT2 assessed as dissociation constant incubated for 15 mins by biolayer interferometry. Summed up: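 Biolayer interferometry with recombinant human STAT1, STAT2, STAT3, STAT4, STAT5A, STAT5B or STAT6 proteins containing their SH2 domain. Compound run in 2× serial dilutions from 200 nM. Kd taken from steady-state fitting of equilibrium responses against concentration using a 1:1 binding model.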

For data set [12], the target named is Signal transducer and activator of transcription 3 (Homo sapiens, UniProt P40763). Put plainly: Binding affinity to recombinant STAT3 (unknown origin) assessed as inhibition constant incubated for 1 hr by fluorescence polarization assay. An outline of the steps: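 Competitive fluorescence-polarization binding assay with recombinant human STAT3 protein. Ki derived from competitive binding curves.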

Data set [13] is described as follows: Drug metabolism in complete cell culture medium assessed as 5-amino-4-(4-(8-((5S,8S,10aR)-8-((S)-5-amino-1-(benzhydrylamino)-1,5-dioxopentan-2-ylcarbamoyl)-6-oxo-5-(5-(phosphonocarbonyl)-1H-indole-2-carboxamido)octahydropyrrolo[1,2-a][1,5]diazocin-3(4H)-yl)-8-oxooct-1-ynyl)-1-oxoisoindolin-2-yl)-5-oxopentanoic acid after 96 hrs by LC/MS/MS analysis. Summed up:
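Parent compound incubated in the cell culture medium used for the cellular assays, with or without cells, at 37 °C. Percentages of the hydrolysis product and the glutarimide ring-opened product measured at time points up to 96 h.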

Data set [14] is described as follows: Drug uptake in SCID mouse xenografted with human MOLM16 cells assessed as drug level in tumor tissue at 50 mg/kg, iv measured after 24 hrs by LC-MS/MS. Type of data set: ADME, organism-based. To be noted: read-out: Drug uptake. An outline of the steps:
as §1

The target in data set [15] is T2, Protein cereblon/Signal transducer and activator of transcription 2 (Homo sapiens) (UniProt Q96SW2+P52630). Put plainly: Protac activity at CRBN/STAT2 in human MOLM16 cells assessed as STAT2 degradation at 0.25 to 100 uM incubated for 4 hrs by Western blot analysis. Type of data set: cell-based. As to conditions: dose 0.25-100 µM. Summed up:
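Cells treated 4 h with compounds across 25 nM to 100 μM; STAT proteins detected by Western blot with GAPDH as loading control; STAT3 DC50 estimated by densitometry of STAT3 relative to GAPDH. Applies to MOLM-16 for all STATs, and to SU-DHL-1 and SUP-M2 for STAT3.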

The target of data set [16] is T2, Protein cereblon/Signal transducer and activator of transcription 2 (Homo sapiens). Put plainly: Protac activity at CRBN/STAT2 in human SU-DHL-1 cells […] at 0.25 to 100 uM incubated for 4 hrs by Western blot analysis. The class given is cell-based. As to conditions: dose lower 0.25 µM.

SMILES strings stand for the structures. The source made the active and inactive calls. The rule behind the calls is not given here. Bounds are passed on as bounds.

For orientation: IC50 means the concentration needed to halve the response being measured. In general, Kd refers to a measure of binding affinity in units of concentration. In general, Ki refers to the dissociation constant of the complex between target and ligand, obtained from inhibition or displacement.

Sequence of Signal transducer and activator of transcription 3 (P40763 whole entry): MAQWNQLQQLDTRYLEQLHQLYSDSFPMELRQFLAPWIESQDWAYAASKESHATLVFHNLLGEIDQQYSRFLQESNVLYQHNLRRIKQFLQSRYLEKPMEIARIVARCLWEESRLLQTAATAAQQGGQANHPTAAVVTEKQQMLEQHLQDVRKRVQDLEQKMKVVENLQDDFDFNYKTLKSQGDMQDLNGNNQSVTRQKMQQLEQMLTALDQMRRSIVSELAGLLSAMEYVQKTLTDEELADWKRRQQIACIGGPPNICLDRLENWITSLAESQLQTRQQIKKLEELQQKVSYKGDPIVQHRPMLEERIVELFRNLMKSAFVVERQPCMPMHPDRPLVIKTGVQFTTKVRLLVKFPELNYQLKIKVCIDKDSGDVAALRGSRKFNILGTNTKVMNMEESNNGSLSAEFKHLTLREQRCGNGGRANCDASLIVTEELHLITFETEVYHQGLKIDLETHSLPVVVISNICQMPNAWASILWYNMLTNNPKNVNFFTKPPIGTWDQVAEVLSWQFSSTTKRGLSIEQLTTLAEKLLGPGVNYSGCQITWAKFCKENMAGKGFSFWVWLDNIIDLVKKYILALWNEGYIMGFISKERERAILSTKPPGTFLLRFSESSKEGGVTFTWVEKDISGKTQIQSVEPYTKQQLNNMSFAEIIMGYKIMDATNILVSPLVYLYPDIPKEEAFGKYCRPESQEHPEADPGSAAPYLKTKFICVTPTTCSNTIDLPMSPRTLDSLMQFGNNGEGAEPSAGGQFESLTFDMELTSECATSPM
T2 sequence (P52630 whole entry, looked up): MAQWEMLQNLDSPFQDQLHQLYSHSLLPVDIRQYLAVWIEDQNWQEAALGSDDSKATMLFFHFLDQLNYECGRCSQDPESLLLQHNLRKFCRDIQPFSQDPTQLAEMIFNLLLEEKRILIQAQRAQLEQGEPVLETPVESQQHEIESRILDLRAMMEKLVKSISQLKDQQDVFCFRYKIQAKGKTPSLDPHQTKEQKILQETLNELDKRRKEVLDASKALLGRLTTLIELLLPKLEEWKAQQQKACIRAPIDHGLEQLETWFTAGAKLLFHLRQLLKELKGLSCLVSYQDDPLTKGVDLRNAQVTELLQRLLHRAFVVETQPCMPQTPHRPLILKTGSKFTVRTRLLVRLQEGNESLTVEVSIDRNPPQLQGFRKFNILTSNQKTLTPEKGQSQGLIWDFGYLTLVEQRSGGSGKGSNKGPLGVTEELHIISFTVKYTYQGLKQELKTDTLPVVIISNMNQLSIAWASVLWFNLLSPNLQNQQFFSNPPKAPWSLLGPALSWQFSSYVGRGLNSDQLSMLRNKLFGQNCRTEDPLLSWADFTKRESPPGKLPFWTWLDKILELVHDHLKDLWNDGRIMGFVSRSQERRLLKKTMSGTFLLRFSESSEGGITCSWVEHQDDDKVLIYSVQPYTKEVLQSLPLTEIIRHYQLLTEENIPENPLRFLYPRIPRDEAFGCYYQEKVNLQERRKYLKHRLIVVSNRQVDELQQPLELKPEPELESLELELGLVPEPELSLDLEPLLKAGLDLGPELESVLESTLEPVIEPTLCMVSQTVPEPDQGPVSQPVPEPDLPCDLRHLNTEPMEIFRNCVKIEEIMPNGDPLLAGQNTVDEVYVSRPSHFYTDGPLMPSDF
T2 sequence (Q96SW2 whole entry, looked up): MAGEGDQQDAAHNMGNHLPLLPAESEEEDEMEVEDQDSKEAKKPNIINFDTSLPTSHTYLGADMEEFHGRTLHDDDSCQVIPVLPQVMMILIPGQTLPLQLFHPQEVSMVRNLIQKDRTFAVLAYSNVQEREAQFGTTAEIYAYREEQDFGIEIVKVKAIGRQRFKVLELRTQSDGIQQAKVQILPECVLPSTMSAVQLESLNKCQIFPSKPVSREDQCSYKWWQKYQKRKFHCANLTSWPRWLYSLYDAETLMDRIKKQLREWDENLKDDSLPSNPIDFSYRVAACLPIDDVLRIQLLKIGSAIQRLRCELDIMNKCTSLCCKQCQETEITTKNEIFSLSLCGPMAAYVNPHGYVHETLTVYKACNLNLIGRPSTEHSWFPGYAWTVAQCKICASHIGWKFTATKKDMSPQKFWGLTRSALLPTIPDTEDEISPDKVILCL
Sequence of Signal transducer and activator of transcription 2 (P52630 whole entry, the tested form may be a part): as the sequence (P52630 whole entry, looked up) above

Take `CC(=O)N1CC[C@H]2CC[C@@H](C(=O)N[C@@H](CCC(N)=O)C(=O)NC(c3ccccc3)c3ccccc3)N2C(=O)[C@@H](NC(=O)c2cc3cc(C(F)(F)P(=O)(O)O)ccc3[nH]2)C1`: in [1], the result was inactive. Also, the IC50 in data set [2] was greater than 10 µM.
Take `CC(=O)N1CC[C@H]2CC[C@@H](C(=O)N[C@@H](CCC(N)=O)C(=O)NC(c3ccccc3)c3ccccc3)N2C(=O)[C@@H](NC(=O)c2cc3cc(C(=O)P(=O)(O)O)ccc3[nH]2)C1`: the result in [1] was inactive. In addition, in data set [2], the IC50 was greater than 10 µM.
Regarding `NC(=O)CC[C@H](NC(=O)[C@@H]1CC[C@@H]2CCN(C(=O)CCCCCC#Cc3cccc4c3CN(C3CCC(=O)NC3=O)C4=O)C[C@H](NC(=O)c3cc4cc(C(=O)P(=O)(O)O)ccc4[nH]3)C(=O)N21)C(=O)NC(c1ccccc1)c1ccccc1` (stereo partly drawn), the Stabilty result in [3] is recorded as “Stable”. The figures for the concentration at 6 h in [4] and in data set [8] were 49200 ng/mL and 4780 ng/g, respectively. The Activity result in data set [5] is “Non-Toxic”. In [6], the outcome was Active. In addition, the values for the concentration at 1 h in data set [7] and in data set [10] were 16200 ng/g and 85500 ng/mL, respectively. For the same compound, the concentration at 24 h in [9] came to 1360 ng/mL; in [14], 1800 ng/g. In addition, in [11], the Kd is greater than 0.01 µM. Besides, the inhibition constant Ki in [12] is 0.0051 µM. In addition, the Drug metabolism in data set [13] is less than 10%. Moreover, in data set [2], the IC50 came out at 2.6 µM.
Regarding `NC(=O)CC[C@H](NC(=O)[C@@H]1CC[C@@H]2CCN(C(=O)CCCCCC#Cc3cccc4c3CN(C3CCC(=O)NC3=O)C4=O)C[C@H](NC(=O)c3cc4cc(C(F)(F)P(=O)(O)O)ccc4[nH]3)C(=O)N21)C(=O)NC(c1ccccc1)c1ccccc1` (stereo partly drawn), the figures for the concentration at 6 h in data set [4] and in [8] were 1300 ng/mL and 580 ng/g, respectively. Moreover, the concentration at 1 h in [7] amounted to 7720 ng/g; in [10], 103000 ng/mL. Further, the concentration at 24 h in data set [9] stood at 58 ng/mL; in [14] it was 275 ng/g. The Ki in data set [12] was 0.0117 µM. Besides, the result in data set [15] and in data set [16] was inactive. For the same compound, in data set [13], the Drug metabolism was 10%. Moreover, the IC50 in [2] is 3.4 µM.
